Measured values as given in ChEMBL document CHEMBL1649438, “Activities of ceftobiprole and other cephalosporins against extracellular and intracellular (THP-1 macrophages and keratinocytes) forms of methicillin-susceptible and methicillin-resistant Staphylococcus aureus” (Antimicrob Agents Chemother, 2009).
In brackets after ≈: the same amount, converted by molar mass.

Assays:
[1] = test system: Staphylococcus aureus; experiment: Antimicrobial activity against hospital-acquired methicillin-resistant Staphylococcus aureus ATCC 33591 infected in human THP-1 cells assessed as bacterial count per mg of cell protein at low extracellular compound concentration after 24 hrs; assay type: functional
Outline: (§1)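 THP-1 macrophages infected as described previously, with a postphagocytosis inoculum of 1.5 × 10⁶ to 3.0 × 10⁶ CFU/mg cell protein. Cells were exposed 24 h to increasing extracellular antibiotic concentrations. Response is the change in log10 CFU/mg protein from the inoculum (n = 3), fitted to a Hill function. E0 and Emax were extrapolated to infinitely low and high concentrations. EC50 and static concentration (graphical interpolation) are expressed as multiples of the broth MIC at pH 5.5 or 7.4.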

[2] = test system: Staphylococcus aureus; experiment: Antimicrobial activity against methicillin-susceptible Staphylococcus aureus NRS52 infected in human THP-1 cells assessed as change in bacterial count after 24 hrs; assay type: functional, organism-based; settings: NRS52, THP-1, 24 h; outline: as §1
[3] = test system: Staphylococcus aureus; experiment: Antimicrobial activity against methicillin-susceptible Staphylococcus aureus ATCC 25923 infected in human keratinocytes assessed as bacterial count per mg of cell protein at low extracellular compound concentration after 24 hrs; assay type: functional
Outline: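 Primary human skin keratinocytes were grown in defined keratinocyte serum-free medium and infected with S. aureus to 1.5 × 10^6 to 3.0 × 10^6 CFU/mg cell protein. Cells were exposed 24 h to increasing extracellular concentrations. Response was the log10 CFU change from the postphagocytosis inoculum, fitted by a Hill equation with slope 1. Cs is the concentration giving CFU equal to the original inoculum, found by graphical interpolation.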

[4] = test system: Staphylococcus aureus; experiment: Antimicrobial activity against methicillin-susceptible Staphylococcus aureus […] infected in human THP-1 cells assessed as change in bacterial count after 24 hrs at pH 5.5; assay type: functional, organism-based; settings: THP-1, 24 h; outline: as §1
[5] = test system: Staphylococcus aureus; experiment: Antimicrobial activity against hospital-acquired vancomycin-intermediate Staphylococcus aureus NRS126 infected in human THP-1 cells assessed as change in bacterial count after 24 hrs at pH 5.5; assay type: functional, organism-based; settings: NRS126, THP-1, 24 h; outline: as §1
[6] = test system: Staphylococcus aureus; experiment: Antimicrobial activity against hospital-acquired methicillin-resistant Staphylococcus aureus ATCC 33591 infected in human THP-1 cells assessed as change in bacterial count after 24 hrs; assay type: functional, organism-based; settings: ATCC 33591, THP-1, 24 h; outline: as §1
[7] = test system: Staphylococcus aureus; experiment: Bacteriostatic activity against Panton-valentine leucocidin-positive community-acquired methicillin-resistant Staphylococcus aureus NRS192 infected in human THP-1 cells assessed as change in bacterial count after 24 hrs at pH 5.5; assay type: functional; outline: as §1
[8] = test system: Staphylococcus aureus; experiment: Antimicrobial activity against methicillin-resistant Staphylococcus aureus ATCC 33591 infected in human keratinocytes assessed as change in bacterial count after 24 hrs; assay type: functional, organism-based; settings: ATCC 33591, 24 h
Outline: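 Primary human skin keratinocytes were grown in defined keratinocyte serum-free medium, infected with a postphagocytosis inoculum of 1.5 × 10⁶ to 3.0 × 10⁶ CFU/mg cell protein, then exposed 24 h to increasing extracellular antibiotic concentrations. Change in log10 CFU/mg protein from the inoculum was fitted to a Hill equation with slope 1. E0 and Emax were extrapolated to infinitely low and high concentrations, in total drug mg/liter.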

[9] = test system: Staphylococcus aureus; experiment: Antimicrobial activity against Panton-valentine leucocidin-positive community-acquired methicillin-resistant Staphylococcus aureus NRS192 infected in human THP-1 cells assessed as bacterial count per mg of cell protein at high extracellular compound concentration after 24 hrs; assay type: functional
Outline: (§2)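 THP-1 human macrophages infected with S. aureus (postphagocytosis inoculum 1.5 × 10^6 to 3.0 × 10^6 CFU/mg cell protein), then incubated 24 h with increasing extracellular antibiotic concentrations. Change in log10 CFU/mg cell protein from the postphagocytosis inoculum, n = 3. Hill function fitted on log-transformed data. Low-concentration value (E0) and high-concentration value (Emax) are extrapolated. Where a pH is given, concentrations are expressed as multiples of the broth MIC at that pH.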

[10] = test system: Staphylococcus aureus; experiment: Antimicrobial activity against hospital-acquired methicillin-resistant Staphylococcus aureus ATCC 33591 infected in human THP-1 cells assessed as change in bacterial count after 24 hrs at pH 7.4; assay type: functional, organism-based; settings: ATCC 33591, THP-1, 24 h; outline: as §1
[11] = test system: Staphylococcus aureus; experiment: Bacteriostatic activity against Panton-valentine leucocidin-positive community-acquired methicillin-resistant Staphylococcus aureus STA 228 infected in human THP-1 cells assessed as change in bacterial count after 24 hrs at pH 5.5; assay type: functional; outline: as §1
[12] = test system: Staphylococcus aureus; experiment: Antimicrobial activity against Panton-valentine leucocidin-positive community-acquired methicillin-resistant Staphylococcus aureus NRS192 infected in human THP-1 cells assessed as change in bacterial count after 24 hrs at pH 5.5; assay type: functional, organism-based; settings: NRS192, THP-1, 24 h; outline: as §2
[13] = test system: Staphylococcus aureus; experiment: Antimicrobial activity against methicillin-susceptible Staphylococcus aureus NRS52 infected in human THP-1 cells assessed as change in bacterial count after 24 hrs at pH 7.4; assay type: functional, organism-based; settings: NRS52, THP-1, 24 h; outline: as §1
[14] = test system: Staphylococcus aureus; experiment: Antimicrobial activity against methicillin-susceptible Staphylococcus aureus […] infected in human THP-1 cells assessed as bacterial count per mg of cell protein at low extracellular compound concentration after 24 hrs; assay type: functional
Outline: (§3)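 Human THP-1 macrophage-like cells were infected with S. aureus to a postphagocytosis inoculum of 1.5 × 10^6 to 3.0 × 10^6 CFU/mg cell protein. Cells were then exposed 24 h to increasing extracellular antibiotic concentrations. Response was the log10 CFU change per mg protein from the postphagocytosis inoculum, n = 3. A Hill function was fitted on log-transformed axes. E0 and Emax were extrapolated to infinitely low and high concentrations. Cs was read by graphical interpolation. Concentrations were expressed as multiples of the broth MIC at pH 5.5 or pH 7.4.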

[15] = test system: Staphylococcus aureus; experiment: Antimicrobial activity against hospital-acquired methicillin-resistant Staphylococcus aureus ATCC 33592 infected in human THP-1 cells assessed as change in bacterial count after 24 hrs at pH 5.5; assay type: functional, organism-based; settings: ATCC 33592, THP-1, 24 h; outline: as §1
[16] = test system: Staphylococcus aureus; experiment: Antimicrobial activity against Panton-valentine leucocidin-positive community-acquired methicillin-resistant Staphylococcus aureus N4090440 infected in human THP-1 cells assessed as bacterial count per mg of cell protein at low extracellular compound concentration after 24 hrs; assay type: functional; outline: as §2
[17] = test system: Staphylococcus aureus; experiment: Antimicrobial activity against hospital-acquired vancomycin-intermediate Staphylococcus aureus NRS126 infected in human THP-1 cells assessed as bacterial count per mg of cell protein at low extracellular compound concentration after 24 hrs; assay type: functional; outline: as §3
[18] = test system: Staphylococcus aureus; experiment: Antimicrobial activity against methicillin-susceptible Staphylococcus aureus NRS52 infected in human THP-1 cells assessed as bacterial count per mg of cell protein at low extracellular compound concentration after 24 hrs; assay type: functional; outline: as §3
[19] = test system: Staphylococcus aureus; experiment: Antimicrobial activity against hospital-acquired vancomycin-resistant Staphylococcus aureus VRS1 infected in human THP-1 cells assessed as change in bacterial count after 24 hrs; assay type: functional, cell-based; settings: VRS1, THP-1, 24 h; outline: as §1
[20] = test system: Staphylococcus aureus; experiment: Antimicrobial activity against hospital-acquired vancomycin-resistant Staphylococcus aureus VRS1 infected in human THP-1 cells assessed as change in bacterial count after 24 hrs at pH 5.5; assay type: functional, cell-based; settings: VRS1, THP-1, 24 h; outline: as §1
[21] = test system: Staphylococcus aureus; experiment: Antimicrobial activity against hospital-acquired vancomycin-resistant Staphylococcus aureus VRS1 infected in human THP-1 cells assessed as bacterial count per mg of cell protein at low extracellular compound concentration after 24 hrs; assay type: functional; outline: as §1
[22] = test system: Staphylococcus aureus; experiment: Antimicrobial activity against Panton-valentine leucocidin-positive community-acquired methicillin-resistant Staphylococcus aureus N4090440 infected in human THP-1 cells assessed as bacterial count per mg of cell protein at high extracellular compound concentration after 24 hrs at pH 5.5; assay type: functional; outline: as §2

Q: With `Nc1nc(/C(=N/O)C(=O)N[C@@H]2C(=O)N3C(C(=O)O)=C(/C=C4\CCN([C@@H]5CCNC5)C4=O)CS[C@H]23)ns1` [CEFTOBIPROLE] as the compound, how does the log10cfu [1] read?
A: 2.47

Q: What about the EC50 [2] of the same compound?
A: 0.19 µg/mL (≈ 0.355 µM)

Q: What about the log10cfu [3] of the same compound?
A: 2.48

Q: What about the EC50 [4] of the same compound?
A: 0.41 × MIC

Q: And the EC50 [5]?
A: 0.77 × MIC

Q: And the EC50 [6]?
A: 0.27 µg/mL (≈ 0.505 µM)

Q: What about the Activity [7] of the same compound?
A: 1.45 × MIC

Q: What about the EC50 [8] of the same compound?
A: 1.08 µg/mL (≈ 2.02 µM)

Q: And the log10cfu [9]?
A: -0.89

Q: And the EC50 [10]?
A: 0.28 ×MIC

Q: What about the Activity [11] of the same compound?
A: 1.45 × MIC

Q: What about the EC50 [12] of the same compound?
A: 0.54 × MIC

Q: What about the EC50 [13] of the same compound?
A: 0.2 ×MIC

Q: What about the log10cfu [14] of the same compound?
A: 3.49

Q: What about the EC50 [15] of the same compound?
A: 0.77 ×MIC

Q: What about the log10cfu [16] of the same compound?
A: 3.39

Q: And the log10cfu [17]?
A: 3.02

Q: What about the log10cfu [18] of the same compound?
A: 2.89

Q: What about the EC50 [19] of the same compound?
A: 0.25 µg/mL (≈ 0.468 µM)

Q: And the EC50 [20]?
A: 0.77 × MIC

Q: What about the log10cfu [21] of the same compound?
A: 2.57

Q: And the log10cfu [22]?
A: -1.02
